Only some compounds are listed: those with a hit (about 2.6% of all), similar ones and a draw of the others.
NadD block = NadD (S. aureus) enzyme inhibition. purified NadD enzyme, colorimetric absorbance read-out. AID 602399. inhibition, % at 20 µM. 0.78% of 360,000 active; in the data active = inhibition above about 26%
rCAG binder = r(CAG) repeat RNA binding | TO-PRO-1 dye displacement fluorescence | inhibition, % at 3 µM | 1.3% of 370,000 active;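 active = inhibition above the plate cutoff, the mean of all test compounds on that plate plus 3 SD, cut at about 35% in these data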;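 note: higher means more dye released from RNA so lower well fluorescence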
core dimer inh = HCV core protein dimerization inhibition. TR-FRET GST/Flag-core106 dimerization, 1536-well. inhibition, % at 5 µM. 0.33% of 300,000 active. AID 1899;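 active = inhibition above the mean of all tested compounds plus 3 SD, set per screening campaign, cut at about 45% in these data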
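Test system: GST/Flag-tagged HCV core106 proteins; Medium: KF-containing HEPES buffer, pH 7.45, DTT, CHAPS, BSA; Times: compound-protein-antibody incubation 4 h at 22.5 °C; Detection: TR-FRET 671 and 617 nm emission; Benchmarks: wells lacking GST-core106 and wells with excess unlabelled core106.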
ABHD5 PLIN5 PPI = blocks binding of human ABHD5 to perilipin-5. Q00G26+Q8WTS1. Split G. princeps luciferase complementation, luminescence, 4 h. inhibition, % at 4 µM. 0.78% of 360,000 active. AID 602281;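 active = inhibition above the mean inhibition across every tested compound plus 3 SD, cut at about 22% in these data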
ABHD5-PLIN5 conf = ABHD5-PLIN5 interaction inhibition, confirmed; AID 651612; inhibition, % at 4 µM; biochemical ABHD5-PLIN5 interaction, luminescence; shares compounds with ABHD5 PLIN5 PPI; 67% of 2,200 active; in the data active = inhibition above about 23%
HNF4 counter = HNF4 split-luciferase signal hit, counter-screen; inhibition, % at 4 µM; HNF4 dimerization, luminescence, biochemical; 77% of 2,200 active; shares compounds with ABHD5 PLIN5 PPI; AID 651674;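 active = mean inhibition across replicate wells exceeding the computed hit threshold, cut at about 13% in these data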;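 note: light from luciferase halves that rejoin when HNF4 fusion proteins dimerize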
Target sequence (P41235 whole entry, looked up, the tested form may be a part): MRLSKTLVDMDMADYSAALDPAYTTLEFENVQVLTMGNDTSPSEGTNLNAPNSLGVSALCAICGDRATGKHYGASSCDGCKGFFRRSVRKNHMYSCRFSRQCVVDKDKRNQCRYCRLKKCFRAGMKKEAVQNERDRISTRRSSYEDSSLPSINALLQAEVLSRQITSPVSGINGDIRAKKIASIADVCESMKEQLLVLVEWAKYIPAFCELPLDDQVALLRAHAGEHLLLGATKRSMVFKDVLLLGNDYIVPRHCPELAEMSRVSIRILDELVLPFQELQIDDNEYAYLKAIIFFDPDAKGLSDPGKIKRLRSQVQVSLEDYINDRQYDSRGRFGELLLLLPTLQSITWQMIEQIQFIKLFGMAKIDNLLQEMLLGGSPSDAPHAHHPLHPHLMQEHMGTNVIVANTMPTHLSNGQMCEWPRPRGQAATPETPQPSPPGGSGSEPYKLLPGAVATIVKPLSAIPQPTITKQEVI
Hits are given with their value.

What do the screens show for `NC(=O)c1ccc(-n2c(CCC(=O)O)ccc2-c2cccs2)cc1`?
NadD block: inactive; rCAG binder: inactive; core dimer inh: inactive; ABHD5 PLIN5 PPI: 31.2; ABHD5-PLIN5 conf: inactive; HNF4 counter: 40.2

What do the screens show for `CC1OC(CCc2cccc(Cl)c2)Cc2[nH]c(=S)[nH]c(=O)c21` (centres undefined)?
NadD block: inactive; rCAG binder: inactive; ABHD5 PLIN5 PPI: inactive

What do the screens show for `Nc1ccc(C(=O)N/N=C/c2cn(Cc3ccccc3F)c3ccccc23)cc1`?
NadD block: inactive; rCAG binder: inactive; ABHD5 PLIN5 PPI: inactive

What do the screens show for `O=C(/C=C/c1ccccc1)c1ccc2ccccc2c1`?
NadD block: inactive; rCAG binder: inactive; ABHD5 PLIN5 PPI: 53; ABHD5-PLIN5 conf: 76; HNF4 counter: 63

What do the screens show for `CC(=O)c1ccc(OCc2cn(CC(=O)c3ccc(O)cc3)nn2)cc1`?
NadD block: inactive; rCAG binder: inactive; ABHD5 PLIN5 PPI: 23.5; ABHD5-PLIN5 conf: inactive; HNF4 counter: 23.7

Results for CCCCCNC(=O)C(c1ccc(OC)cc1)n1c(=O)c(-c2ccco2)nc2ccccc21 (centres undefined) ?
rCAG binder: inactive; ABHD5 PLIN5 PPI: 70.9; ABHD5-PLIN5 conf: 96.2; HNF4 counter: 62.1

What do the screens show for `CC(C)C(C)NC(=O)CSc1nc2scc(-c3ccco3)c2c(=O)n1-c1ccccc1` (centres undefined)?
NadD block: inactive; rCAG binder: inactive; core dimer inh: inactive; ABHD5 PLIN5 PPI: 37.6; ABHD5-PLIN5 conf: inactive; HNF4 counter: 15.0

Results for CC(C)c1nnc(NC(=O)c2nc(S(=O)(=O)Cc3ccccc3)ncc2Cl)s1 ?
NadD block: inactive; rCAG binder: inactive; core dimer inh: inactive; ABHD5 PLIN5 PPI: 35.1; ABHD5-PLIN5 conf: 84.5; HNF4 counter: 68.5

What do the screens show for `NC(=O)Cn1c(=O)n(Cc2ccco2)c(=O)c2c3c(sc21)CCCCC3`?
NadD block: inactive; rCAG binder: inactive; core dimer inh: inactive; ABHD5 PLIN5 PPI: 61.6; ABHD5-PLIN5 conf: 26.1; HNF4 counter: 40.5

Results for CC(C)CNC(=O)c1[nH]c(C(F)(F)F)nc1-c1ccccc1 ?
NadD block: inactive; rCAG binder: inactive; ABHD5 PLIN5 PPI: inactive

Results for CCc1cccc2c(C(=O)CSc3nncn3-c3ccccc3OC)c[nH]c12 ?
NadD block: inactive; rCAG binder: inactive; core dimer inh: inactive; ABHD5 PLIN5 PPI: 24.3; ABHD5-PLIN5 conf: inactive; HNF4 counter: inactive

What do the screens show for `Cc1cccc(N2CCN(C(=O)/C=C/c3cccs3)CC2C)c1` (centres undefined)?
NadD block: inactive; rCAG binder: inactive; core dimer inh: inactive; ABHD5 PLIN5 PPI: inactive

How did CCC(=O)Nc1nnc(S(=O)(=O)N(C)Cc2ccco2)s1 do in these assays?
NadD block: inactive; rCAG binder: inactive; core dimer inh: inactive; ABHD5 PLIN5 PPI: inactive

Results for COC(=O)[C@]12C[C@H](CC(=O)NCc3ccc(C)o3)C(=O)N(Cc3ccc4c(c3)OCO4)C1=C[C@H](C(C)C)O[C@@H]2C1CC1 ?
rCAG binder: inactive

How did COc1ccccc1/C=C/C(=O)c1ccc(Cl)cc1 do in these assays?
NadD block: inactive; rCAG binder: inactive; core dimer inh: inactive; ABHD5 PLIN5 PPI: 27.1; ABHD5-PLIN5 conf: 69.2; HNF4 counter: 48.7

What do the screens show for `C#CCOCCOCCOCCNc1nc(N2CCN(C(=O)CCCCCCCCCCNC(=O)Cn3cc(CCCCCN)nn3)CC2)nc(N2CCN(C(=O)CCCCCCCCCCNC(=O)Cn3cc(C[C@@H](C)O)nn3)CC2)n1`?
NadD block: inactive; core dimer inh: inactive; ABHD5 PLIN5 PPI: 46.8; ABHD5-PLIN5 conf: inactive; HNF4 counter: inactive

How did Cc1ccccc1-c1nc2ccccc2c(=O)o1 do in these assays?
NadD block: inactive; rCAG binder: inactive; ABHD5 PLIN5 PPI: inactive

How did O/N=C\c1ccc(-c2ccccc2)o1 do in these assays?
NadD block: inactive; rCAG binder: inactive; core dimer inh: inactive; ABHD5 PLIN5 PPI: inactive

Results for COc1cc(C=CC(=O)c2ccccc2)cc(OC)c1OC ?
NadD block: inactive; rCAG binder: inactive; ABHD5 PLIN5 PPI: 47.9; ABHD5-PLIN5 conf: 68.4; HNF4 counter: 49.8

What do the screens show for `O=C(NCc1n[nH]c(=S)n1-c1ccc(Cl)c(Cl)c1)c1ccco1`?
NadD block: inactive; rCAG binder: inactive; core dimer inh: inactive; ABHD5 PLIN5 PPI: inactive

Results for CC(C(=O)NC1CCCC1)n1c(C2CCCC2)nc2ccccc21 (centres undefined) ?
rCAG binder: inactive; ABHD5 PLIN5 PPI: inactive
